Measured values taken from ChEMBL document CHEMBL1137748, “Design, synthesis and characterization of novel 2-(2,4-disubstituted-thiazole-5-yl)-3-aryl-3H-quinazoline-4-one derivatives as inhibitors of NF-kappaB and AP-1 mediated transcription activation and as potential anti-inflammatory agents” (Eur J Med Chem, 2009).

Legend:
HEK293 = assay: Inhibition of NF-kappaB expressed in HEK293 cells assessed as inhibition of TNF-alpha-induced transcriptional activation at 10 uM treated 24 hrs before TNFalpha challenge measured after 20 to 24 hrs by luciferase assay relative to control; type: cell-based
Procedure, shortened: (§1)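 HEK/NF-κB cells stably carrying an NF-κB response element driving luciferase. Plated at 5×10^4 cells/well and held 24 h at 37 °C, 5% CO2. Compounds in 0.1% DMSO were added to replicate wells for 24 h, then TNF-α was added and cells were incubated 20–24 h. Bright-Glo lysis/substrate was added and luminescence read. The replicate mean was normalized to the maximal control.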

Rattus norvegicus = assay: Antiinflammatory activity in Sprague-Dawley rat assessed as protection against carrageenan-induced paw edema at 50 mg/kg, po administered 1 hr before carrageenan challenge measured after 3 hrs relative to control; type: functional
Procedure, shortened: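 Sprague-Dawley rats of either sex, 150–250 g, fasted 18 h, n = 4 per group, each group run against a vehicle control. Dosed orally at 50 mg/kg in freshly made 0.2% agar suspension. One hour later, 0.1 ml of 1% carrageenan in saline was injected subplantar into the right hind paw. Paw volume was read by plethysmometer at 3 h. % protection = (control − test)/control × 100.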

[1] = target: Transcription factor Jun (Homo sapiens) (UniProt P05412); assay: Inhibition of AP1 expressed in HEK293 cells assessed as inhibition of PMA-induced transcriptional activation at 10 uM treated 24 hrs before PMA challenge measured after 20 to 24 hrs by luciferase assay relative to control
[2] = Inhibition of NF-kappaB expressed in HEK293 cells assessed as inhibition of TNF-alpha-induced transcriptional activation treated 24 hrs before TNFalpha challenge measured after 20 to 24 hrs by luciferase assay; type: cell-based; procedure, shortened: as §1

Sequence of Transcription factor Jun (Homo sapiens) (P05412 whole entry): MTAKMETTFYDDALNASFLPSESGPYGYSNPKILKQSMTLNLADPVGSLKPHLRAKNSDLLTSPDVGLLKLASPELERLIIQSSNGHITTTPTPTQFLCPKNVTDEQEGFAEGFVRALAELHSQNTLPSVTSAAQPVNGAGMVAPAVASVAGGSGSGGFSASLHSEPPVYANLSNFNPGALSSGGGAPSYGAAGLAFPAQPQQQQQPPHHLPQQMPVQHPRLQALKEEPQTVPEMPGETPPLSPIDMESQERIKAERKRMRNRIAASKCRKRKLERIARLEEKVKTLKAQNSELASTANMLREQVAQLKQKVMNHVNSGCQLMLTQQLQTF

| Compound | inhibition (HEK293) [%] | Activity (Rattus norvegicus) [%] | inhibition [1] [%] | IC50 [2] [µM] |
| --- | --- | --- | --- | --- |
| Cc1ccc(-n2c(-c3sc(Nc4ccc(Cl)cc4)nc3C)nc3ccccc3c2=O)cc1 | 12 | 37 | 2 |  |
| CC(=O)c1ccc(-n2c(-c3sc(Nc4ccccc4)nc3C)nc3ccccc3c2=O)cc1 | 15 |  | 7 |  |
| CC(=O)c1ccc(-n2c(-c3sc(Nc4ccc(Cl)cc4)nc3-c3ccccc3)nc3ccccc3c2=O)cc1 | 0 | 23 | 31 |  |
| O=c1c2ccccc2nc(-c2sc(Nc3ccc(Cl)cc3)nc2-c2ccccc2)n1-c1ccccc1Cl | 24 | 61 | 0 |  |
| Cc1cccc(-n2c(-c3sc(Nc4ccc(Cl)cc4)nc3C)nc3ccccc3c2=O)c1 | 2 |  | 39 |  |
| Cc1nc(Nc2ccc(Cl)cc2)sc1-c1nc2ccccc2c(=O)n1-c1ccccc1Cl | 60 | 58 | 21 |  |
| CC(=O)c1ccc(-n2c(-c3sc(Nc4ccc(Cl)cc4)nc3C)nc3ccccc3c2=O)cc1 | 0 | 13 | 2 |  |
| CNc1nc(-c2ccccc2)c(-c2nc3ccccc3c(=O)n2-c2ccc(C(C)=O)cc2)s1 | 4 |  | 15 |  |
| CNc1nc(C)c(-c2nc3ccccc3c(=O)n2-c2cccc(C)c2)s1 | 10 |  | 20 |  |
| Cc1nc(Nc2ccc(Cl)cc2)sc1-c1nc2ccccc2c(=O)n1-c1ccccc1 | 0 | 4 | 0 |  |
| CNc1nc(C)c(-c2nc3ccccc3c(=O)n2-c2ccc(C(C)=O)cc2)s1 | 71 | 42 | 0 | 5.5 |
| O=c1c2ccccc2nc(-c2sc(Nc3ccc(Cl)cc3)nc2-c2ccccc2)n1-c1ccccc1 | 0 |  | 27 |  |
| Cc1nc(Nc2ccccc2)sc1-c1nc2ccccc2c(=O)n1-c1ccccc1Cl | 6 |  | 21 |  |
| CNc1nc(C)c(-c2nc3ccccc3c(=O)n2-c2ccccc2C)s1 | 16 | 35 | 67 |  |
| Cc1nc(Nc2ccccc2)sc1-c1nc2ccccc2c(=O)n1-c1ccccc1 | 25 | 12 | 16 |  |
| COc1ccccc1-n1c(-c2sc(Nc3ccc(Cl)cc3)nc2C)nc2ccccc2c1=O |  | 27 |  |  |
| COc1ccc(-n2c(-c3sc(Nc4ccc(Cl)cc4)nc3C)nc3ccccc3c2=O)cc1 | 0 | 5 | 0 |  |
| CNc1nc(C)c(-c2nc3ccccc3c(=O)n2-c2ccc(Cl)cc2)s1 | 93 | 71 | 82 | 3.3 |
| Cc1ccccc1-n1c(-c2sc(Nc3ccc(Cl)cc3)nc2C)nc2ccccc2c1=O |  | 45 |  |  |
| Cc1nc(Nc2ccccc2)sc1-c1nc2ccccc2c(=O)n1-c1ccc(Cl)cc1 | 79 | 72 | 9 | 5.5 |
| Cc1nc(Nc2ccc(Cl)cc2)sc1-c1nc2ccccc2c(=O)n1-c1ccc(Cl)cc1 | 96 | 38 | 84 | 3.3 |
| Nc1nc(Nc2ccc(Cl)cc2)sc1-c1nc2ccccc2c(=O)n1-c1ccc(Cl)cc1 | 0 | 37 | 0 |  |
| Cc1ccccc1-n1c(-c2sc(Nc3ccccc3)nc2C)nc2ccccc2c1=O | 21 | 42 | 60 |  |
| Cc1ccccc1-n1c(-c2sc(Nc3ccc(Cl)cc3)nc2-c2ccccc2)nc2ccccc2c1=O | 27 | 51 | 32 |  |
| CC(=O)c1ccc(-n2c(-c3sc(Nc4ccc(Cl)cc4)nc3N)nc3ccccc3c2=O)cc1 | 12 | 53 | 2 |  |
| Cc1ccc(Nc2nc(-c3ccccc3)c(-c3nc4ccccc4c(=O)n3-c3ccc(Cl)cc3)s2)cc1 | 0 |  | 0 |  |
